The whole screen tested about 360,000 compounds, of which about 5,400 (1.5%) were called active.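 Rule for the calls: active = inhibition above a per-plate cutoff, the mean inhibition of test compounds on that plate plus 3 SD (cut at about 49% in these data); inactive = the rest.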 The list comes from a sample in which actives are over-represented; it also holds similar structures and randomly drawn compounds.
Biological target: Trace amine-associated receptor 1 (Homo sapiens) (UniProt Q96RJ0)
Assay: human TAAR1 antagonists, primary screen, Fluo-8 calcium fluorescence, CHO RD-HGA16 cells (AID 624466);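 note: 0% = DMSO plus EC80 beta-PEA response and 100% = DMSO alone without agonist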
Settings: CHO RD-HGA16 TAAR1, Fluo-8 calcium fluorescence, antagonist; at 3 µM; stronger effect = higher value
Outline: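 Test system: CHO RD-HGA16 cells bearing hTAAR1 | Reagent: β-PEA, EC80 | Compound dosing: 3 µM, single point | Schedule: Dye loading 75 min at 37 °C, then 30 min room temperature | Signal: Calcium fluorescence with Fluo-8 | Evaluation: Percent inhibition of PEA-evoked calcium signal, max/basal emission ratio | Control set: DMSO-only wells and EC80 β-PEA-stimulated wells | Repeats: Singlicate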

Sequence of Trace amine-associated receptor 1 (Homo sapiens) (Q96RJ0 whole entry, looked up): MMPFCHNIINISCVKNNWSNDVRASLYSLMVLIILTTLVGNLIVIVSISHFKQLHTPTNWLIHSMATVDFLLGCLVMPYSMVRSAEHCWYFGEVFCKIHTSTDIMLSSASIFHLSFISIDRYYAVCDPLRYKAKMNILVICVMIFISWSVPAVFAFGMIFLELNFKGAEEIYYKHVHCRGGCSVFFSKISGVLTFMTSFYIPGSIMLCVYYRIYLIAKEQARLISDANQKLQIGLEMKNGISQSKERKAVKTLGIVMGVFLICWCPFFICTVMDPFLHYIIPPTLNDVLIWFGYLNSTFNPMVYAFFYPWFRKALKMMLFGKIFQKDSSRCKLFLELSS

SMILES	inhibition
COC(=O)[C@]12C[C@H](CC(=O)NCCc3ccccc3OC)C(=O)N(Cc3ccccc3)C1=C[C@H](C(C)C)O[C@@H]2C1CC1	-27.5% (inactive)
Cc1ccc(-c2nc3c(C)cc(Br)cn3c2Cc2ccccc2)cc1	-21.5% (inactive)
CCOc1ccc(Cn2nnc(C(=O)Nc3ccc(OC)cc3OC)c2N)cc1	-4.89% (inactive)
O=C1Nc2c(Br)cc(Br)cc2C1(O)N1CCOCC1 (stereo unspecified)	1.94% (inactive)
COc1ccc(NC(=O)c2cc(-c3cc(OC)c(OC)c(OC)c3)nc3ccccc23)c(OC)c1	3.05% (inactive)
CCc1nc2oc3ccccc3c(=O)c2c(=O)n1Cc1ccc(OC)cc1	3.24% (inactive)
COc1ccccc1N1CCN(C(=O)c2ccc(NC3=NC4CS(=O)(=O)CC4S3)cc2)CC1 (stereo unspecified)	-7.44% (inactive)
C=CCC[C@H](Cc1ccc(F)cc1)C(=O)OC[C@@H](NC(=O)[C@@H](CC=C)CC(=O)N[C@H](CO)Cc1ccccc1)C(C)(C)C	37.2% (inactive)
CCn1ccnc1CN(C)C(=O)c1ccc2nc(Cc3ccc(OC)cc3)oc2c1	9.63% (inactive)
COC(=O)Nc1nc2ccc(C(=O)C3CC3)cc2[nH]1	-3.23% (inactive)
CCC(=O)c1ccc(OCC(O)CN2CCN(c3cccc(C(F)(F)F)c3)CC2)cc1 (stereo unspecified)	19.9% (inactive)
COC(=O)c1sc(-c2ccc(C(C)(C)C)cc2)cc1NC(=O)/C=C/C(=O)O	69.3% (active)
Cc1ccc(Sc2ccc(NC(=O)c3ccc(F)cc3)cc2C#N)cc1	47.8% (inactive)
CCC(C(=O)NCc1ccccc1)n1c(Cc2cc(F)cc(F)c2)nc2ccccc21 (stereo unspecified)	-4.56% (inactive)
COc1ccc(NC(=O)CCS(=O)(=O)c2cc3c(cc2Cl)NC(=O)CO3)cc1OC	-9.29% (inactive)
CCOc1ncccc1C(=O)OCC(=O)Nc1cccc(S(=O)(=O)N2CCCCCC2)c1	63.8% (active)
CCCCNC(=O)CSc1nc2ccc(NC(=O)CSc3nnc(COc4ccccc4C)n3C)cc2s1	23.6% (inactive)
CCOc1ccc(NC(=O)N(CC(C)C)CC(C)C)cc1	-6.6% (inactive)
CC(C)OCCCNc1ncnc2c1[nH]c1ccc(F)cc12	51.5% (active)
COc1ccc(Sc2ccc(NC(=O)c3cccc(Cl)c3)cc2C#N)cc1	48.8% (active)
COC(=O)c1cc(NC(=O)c2cc(C(C)(C)C)nn2Cc2cccc(C)c2)ccc1N1CCOCC1	50.4% (active)
O=C(O)c1ccc(S(=O)(=O)c2ccccc2)s1	7.73% (inactive)

SMILES	inhibition
O=C(CCl)Nc1ccc(Sc2ccc(NC(=O)CCl)cc2)cc1	21.9% (inactive)
CS(=O)(=O)c1ccc(-c2nnn(CC(=O)Nc3ccc4c(c3)OCCO4)n2)cc1	21% (inactive)
COc1ccc(CNC(=O)CN2C(=O)c3ccccc3S2(=O)=O)cc1	17.9% (inactive)
COc1cc(/C=C2/C(=O)ON=C2C)ccc1OCc1ccccc1F	51.4% (active)
CCCCNc1ccc(C(=O)Nc2cccc(C)n2)cc1[N+](=O)[O-]	24.1% (inactive)
COc1cccc(C(=O)NCCS(=O)(=O)NCC2CCCO2)c1 (stereo unspecified)	4.1% (inactive)
COCCNC(=S)Nc1cc(S(=O)(=O)N2CCOCC2)ccc1N1CCCCC1	-23.6% (inactive)
CCC(c1nnnn1-c1ccc2c(c1)OCCO2)N1CCN(c2ccc(C(F)(F)F)cn2)CC1 (stereo unspecified)	24.4% (inactive)
COc1ccc(-c2nn(-c3ccccc3)cc2C(=O)Nc2nccs2)cc1OC	71.3% (active)
c1ccc2c(CCN3CCNC[C@H]3Cc3cccc4ccccc34)cccc2c1	23.8% (inactive)
CCOC(=O)C1CCCN(C(=O)c2cccc(S(=O)(=O)N3CCOCC3)c2)C1 (stereo unspecified)	-16.4% (inactive)
O=C(NC1CC1)C1=C[C@H](c2c[nH]c3ccccc23)C[C@H](OCc2ccc(CO)cc2)O1	-9.17% (inactive)
CCN(CCCNC(=O)c1ccc2c(c1)NC(=O)CN2C)c1cccc(C)c1	-2.86% (inactive)
COc1ccc(-c2[nH]ncc2/C=N/NC(=O)c2cc(Br)ccc2O)c(OC)c1	-4.36% (inactive)
Cn1cccc1C(=O)OCC(=O)c1ccc(Br)s1	-0.72% (inactive)
CCN(CC(=O)NCc1ccco1)S(=O)(=O)c1ccc(F)cc1	-11.9% (inactive)
Cc1cc(C)c([N+](=O)[O-])cc1-c1ccc(/C=N/NC(=O)c2nonc2N)o1	52% (active)
O=C(Cc1ccc(Cl)cc1)NC(=S)Nc1ccccc1O	104% (active)
O=C1C(Sc2cccc(F)c2)=C[C@@]2(O)CC[C@@H](O)[C@]1(Sc1cccc(F)c1)[C@H]2O	1.99% (inactive)
Cc1c(C(=O)NCCCc2ccccc2)cccc1[N+](=O)[O-]	1.14% (inactive)
COc1ccc(CCn2c(NN=C3CCCC3)nc3c2c(=O)[nH]c(=O)n3C)cc1	-23.8% (inactive)
COC(=O)[C@]12C[C@H](CC(=O)NCc3ccc(OC)c(OC)c3)C(=O)N(Cc3ccccc3)C1=C[C@H](C(C)C)O[C@@H]2C1CC1	-4.52% (inactive)

SMILES	inhibition
CC(C)(C)n1ncc2c(=O)n(Cc3c(Cl)cccc3Br)cnc21	58.1% (active)
Cc1ccc2c(c1)N(CC(=O)NCCc1ccc(Cl)cc1)C(=O)c1cccnc1O2	64.2% (active)
O=C(OCC(=O)N1CCOCC1)c1ccc2ccccc2c1	-11.6% (inactive)
O=C1NC[C@H](CCCCN2C[C@H](Cc3ccc(O)cc3)N(CC3CCCCC3)C(=O)C2=O)N(CCc2ccccc2)C1=O	7.35% (inactive)
NC(=O)C1CCN(C(=O)c2ccc(F)c(S(=O)(=O)N3CCOCC3)c2)CC1	6.75% (inactive)
Cc1nc2c(C(=O)NCc3cccs3)cnn2c(C)c1Cc1ccc(F)cc1	9.05% (inactive)
COc1cccc(-c2cc(CNC(=O)[C@@H](Cc3ccccc3)NC(=O)[C@H]3O[C@@H](n4cnc(C(N)=O)n4)[C@H](O)[C@@H]3O)no2)c1	-23.1% (inactive)
S=c1nc2ccccc2c2nc(-c3cccnc3)[nH]n12	5.39% (inactive)
Cc1cc(S(=O)(=O)N2CCOCC2)ccc1OCC(=O)Nc1cccc(C(F)(F)F)c1	30.6% (inactive)
CCC(C(=O)OCC(=O)Nc1ccc(C(=O)Nc2ccc(OC)cc2)cc1)c1ccccc1 (stereo unspecified)	65.6% (active)
Cc1ccccc1N/C(SCc1ccc(Cl)cc1)=C(/C#N)C(N)=O	-9.21% (inactive)
COC(=O)C(C)N(C#N)c1nc(C)nc(C)n1 (stereo unspecified)	-2.26% (inactive)
CC(C)Nc1nnc(SC(C)C(=O)N(C)C2CCCCC2)s1 (stereo unspecified)	-5.6% (inactive)
COc1ccc(-c2cc(C(=O)N(C)CC(=O)Nc3ccccc3Cl)c3ccccc3n2)cc1OC	73.2% (active)
COc1ccc(-c2cc(C(=O)N(C)Cc3ccccc3)c3ccccc3n2)cc1	62.6% (active)
O=C(N/N=C/c1ccc(OC(=O)c2ccccc2Cl)cc1)c1ccc(O)cc1	68.9% (active)
CCCCNC(=O)Nc1c(C)cc(SC#N)cc1C	7.39% (inactive)
CC(C)CCNc1nc(N2CCCC2)c2c(c1C#N)CCN(C)C2	-24.7% (inactive)
O=C1CCN(Cc2ccccc2)CCN1[C@H](CSc1ccccc1)c1ccccc1	15.6% (inactive)
CN1CCN(C(=O)c2ccc(NS(=O)(=O)c3ccccc3)cc2)CC1	-8.92% (inactive)
CC[C@H](C)[C@H]1CNC(=O)C(=O)N1CC1CCN(CCc2ccc(OC)c(OC)c2)CC1	9.23% (inactive)
N#Cc1ccc(C(C(=O)NCc2ccccc2)n2c(=O)c(-c3ccco3)nc3ccccc32)cc1 (stereo unspecified)	-2.89% (inactive)

SMILES	inhibition
O=C(C1CCCN(S(=O)(=O)c2ccccc2)C1)N1CCN(c2ccc(F)cc2)CC1 (stereo unspecified)	-6.96% (inactive)
CCCCn1c(SCc2ncc(-c3ccccc3)o2)nc2cc(S(N)(=O)=O)ccc21	63.4% (active)
Cc1ccnc(N2C(=O)c3ccccc3C2Nc2ccc3c(c2)OCCO3)c1 (stereo unspecified)	-4.03% (inactive)
Cc1ccc(C)c(-n2nnnc2SCC(=O)c2c(N)n(C)c(=O)n(C)c2=O)c1	-13.3% (inactive)
CCCNC(=O)C1(C)CCCN(Cc2c(C)nn(-c3ccccc3)c2C)C1 (stereo unspecified)	5.37% (inactive)
Cc1cc(Nc2ccc(Br)cc2F)n2ncnc2n1	-22.8% (inactive)
CCOc1cc(/C=N/NC(=O)c2cc(-c3ccccc3)nc3ccccc23)ccc1O	51.5% (active)
O=C(NNC(=S)NC(=O)c1cn(-c2ccccc2)nc1-c1ccccc1)c1ccncc1	49.8% (active)
O=C(Nc1cccc(NC(=O)N2CCN(c3ccccc3)CC2)c1)N1CCN(c2ccccc2)CC1	53.4% (active)
Cc1ccc(C(=O)N2CC(=O)Nc3ccccc32)o1	-3.59% (inactive)
CC(C)(C)NC(=O)c1cccc(NC(=O)Cc2ccc(Br)cc2)c1	-5.95% (inactive)
COc1ccccc1-c1cc(NC(C)=O)c2ncc(-c3ccc(F)cc3)n2c1	11% (inactive)
COc1cc2ccccc2cc1C(=O)Nc1ccc(NC(=O)c2cccs2)cc1	58.9% (active)
O=C(O)/C=C\C(=O)Nc1ccc(OCc2ccccc2)cc1	4.01% (inactive)
COC(=O)[C@]1(Cc2ccccc2)NC=C(C(=O)c2ccccc2)[C@@H]1c1cccc(OC)c1	-1.81% (inactive)
O=S1(=O)c2ccc(Br)cc2-n2nncc2CN1Cc1cccc(Cl)c1	3.33% (inactive)
CCOC(=O)C(Cc1ccc(N)cc1)N1C(=O)c2ccccc2C1=O (stereo unspecified)	10.7% (inactive)
CC(C)CNc1cccc2c1S(=O)(=O)N[C@H](C)CO2	9.62% (inactive)
Cc1ccc([C@@H]2CC=C(C(=O)O)[C@H](c3cccc(Cl)c3)N2S(=O)(=O)c2ccc(C)cc2)cc1	29.7% (inactive)
C=CCNC(=S)N1CCc2[nH]c3ccccc3c2C1	-0.9% (inactive)

From PubChem BioAssay AID624466 (The Scripps Research Institute Molecular Screening Center, 2012)
